For 167 variants, yeast fitness results are on record in the RNAGym collection of RNA variant scans (doi:10.1126/science.aae0568).

Variants at the floor of the assay were thinned out.

To fix the notation:
B1: tRNA (parent)
chain: GUUCCGUUGGCGUAAUGGUAACGCGUCUCCCUCCUAAGGAGAAGACUGCGGGUUCGAGUCCCGUACGGAACG

Variants of B1 are the subject of this data set. The data set can be described thus: yeast fitness relative to wild type (ratio to wild type); higher = fitter; tRNA-Arg(CCU), competitive growth, 37 C, YPD. In short, it runs like this: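 Changes in genotype frequencies gave Darwinian fitness relative to wild type. Frequencies were read by 100-nucleotide paired-end sequencing of gene amplicons before and after pooled Saccharomyces cerevisiae strains, carrying tRNA-Arg(CCU) gene variants at the native locus, were competed in YPD at 37°C for 24 hours in six replicates. A genotype was kept only with ≥ 100 starting reads, and estimates < 0.5 were set to 0.5.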
In the case of C33A A45G A70U, the yeast fitness came out at 0.638. For C34G U59A G68A the value was at most 0.5. The result for C33G C55A G58A reads 0.609; that for C34A C49U C61G, at most 0.5; that for C34A A36C G67A, at most 0.5. As for C33U A36G G41A C61G, the yeast fitness was at most 0.5. On to C34G A43C C49U G56A, for which the yeast fitness is at most 0.5. The result for C34G C62A G63A reads at most 0.5; that for C33U A43C, 0.656; that for C33U A43U, 0.898.

Regarding C34G A40C G48A, the yeast fitness is at most 0.5. For the variant C34G C49G G68C, the yeast fitness worked out at 0.629. For C33G A36U A57C the value was at most 0.5. With C34A C66U, the yeast fitness was 0.764.

Turning to C34A C66G, the yeast fitness turned out to be 0.647.

Take C34G A36C A70C: the yeast fitness is at most 0.5. In the case of U32G G67C, the yeast fitness turned out to be 0.59. Take C33U A65U C66U: the yeast fitness was at most 0.5. With C33G A42G G52A C62A A70U, the yeast fitness was 0.589. The result for C34G C46A C62U reads 0.541; that for C33A A36U C62U, at most 0.5; that for C33G G67A, 0.672.

For C33U G48A, the yeast fitness was 0.678. As for C33U C61U C66G, the yeast fitness was 0.543. Take C33A A37U C62A A70C: the yeast fitness worked out at 0.605.

As to C33G U64A, the yeast fitness was at most 0.5.

Consider C34A G56C, for which the yeast fitness was at most 0.5. As to C33U A70U, the yeast fitness amounted to 0.902. With C33U A70C, the yeast fitness was found to be 0.832. Take C34G U53G: the yeast fitness was at most 0.5. With C33A C34A, the yeast fitness stood at 0.621. For the variant C33A C34G, the yeast fitness amounted to 0.755.

C34G G48A A57G: the yeast fitness was determined as 0.631. For C33A C49U G52A A70C the value was at most 0.5; for C34G A69U A70C, 0.696.

For C33G A42G G52A C62U A70U, the yeast fitness is at most 0.5. Regarding C34A A42U U54A A57U, the yeast fitness was 0.511. As to C33A A40G, the yeast fitness came out at 0.683. C33G G39U A69C: the yeast fitness was at most 0.5. The result for C33A U35A A70C reads at most 0.5; that for U32G U35G A36C A37G C61G A70G, at most 0.5; that for C34A U54A G67A, at most 0.5. For C34A A37C C49A, the yeast fitness amounted to 0.522. For the variant C33U C55U, the yeast fitness worked out at 0.586.

For the variant C33U C34A, the yeast fitness came out at 0.574.

As for C34A A40C U54C C66U, the yeast fitness amounted to 0.623.

For the variant C33U C34U G38A G51A C55A A65U, the yeast fitness came to 0.566.

In the case of U32G U35G A36C C61G A70G, the yeast fitness came to 0.583. C33U A43U C49A G50C C61U C66U: the yeast fitness is at most 0.5. The result for C34G G58C A69C reads 0.576.

As for U32G G68C, the yeast fitness amounted to 0.703. For the variant U32G C62A, the yeast fitness amounted to 0.512. For U32G C62U the value was 0.625.

With C33G A57G C61G G63A A65G C66U, the yeast fitness was at most 0.5. With C34G C49U A65C, the yeast fitness is 0.532. The result for C34G A40U U47A G67C reads at most 0.5; that for C33G A42G G52A A70U, at most 0.5; that for C33G C34G C46G, at most 0.5. With C34A G41A C55G, the yeast fitness is at most 0.5.

As for C33G C62A G67C, the yeast fitness was at most 0.5.

In the case of C34G G41C A69U, the yeast fitness is at most 0.5. Turning to C34A C46U A65C, the yeast fitness came out at 0.569.

C34A U59G: the yeast fitness worked out at 0.745. For C33U C46U G68C, the yeast fitness was 0.615. On to C33G A37U A40C A69U, for which the yeast fitness turned out to be 0.543.

For C33G C61A C62U, the yeast fitness is at most 0.5.

For the variant C34G A40U A43C C46A G63C, the yeast fitness is at most 0.5.

In the case of C34A U47G C49G C60G, the yeast fitness was 0.571.

Take C33A A43C G50A A57U C60G: the yeast fitness was at most 0.5. For C33U A65C G68C the value was 0.504; for C34G U35A A57U, at most 0.5; for U32G G39C C62G G68A, at most 0.5. As for U32G U35A G38C G51C C66U, the yeast fitness was found to be 0.579.

Regarding C34G C61U, the yeast fitness is 0.602. Regarding C33U G39C, the yeast fitness amounted to 0.622. The result for C33U G39A reads 0.626.

For the variant C33G G44A G56A C61U, the yeast fitness was at most 0.5. For C33A U35A C62U the value was 0.617. C34G A57C G63A: the yeast fitness was at most 0.5. On to C33G C62A G63C, for which the yeast fitness is at most 0.5.

As to C33U C34A G38C G52A, the yeast fitness is at most 0.5. Take C34G G52A A65U: the yeast fitness is at most 0.5. Regarding C33G G51C G68A A69C, the yeast fitness stood at 0.607.

For the variant C33A A36C C46G C62G A69U, the yeast fitness is at most 0.5. Regarding C33U G44C C60U A69G, the yeast fitness is at most 0.5. In the case of C33U A42C U64C A70G, the yeast fitness was at most 0.5. With C34A A42U G58C C60A C62U, the yeast fitness is 0.571. With C33U U54C G58A, the yeast fitness turned out to be 0.643. Turning to C34A A36C C61U U64A, the yeast fitness was at most 0.5. Consider C33A C46G C60U, for which the yeast fitness was 0.76.

Take C34A A43U A70U: the yeast fitness is 0.607.

Regarding C33G G38C C46A, the yeast fitness amounted to 0.551. For U32G G48C A65C the value was 0.574; for C33G C62U, 0.758; for C34A G50C G51A C61G, at most 0.5.

With C33G A42U G63A, the yeast fitness stood at 0.516. The result for C34A A43C G67A reads 0.537; that for C33G C66A, at most 0.5.

Regarding C33G C66U, the yeast fitness worked out at 0.787. For C33G A42C C49G G58C C62G, the yeast fitness was determined as 0.513. Consider C33A G39C C49U U54A, for which the yeast fitness is at most 0.5.

For U32G G50A, the yeast fitness came to 0.714. In the case of C33G U35C, the yeast fitness was 0.603. For the variant C33G U35A, the yeast fitness was at most 0.5. For C33G U53A, the yeast fitness was 0.65. Take C33A A40U C55U C62U: the yeast fitness is at most 0.5. On to C33G A45G U64A, for which the yeast fitness was 0.586.

C33G A37G C46A C49U: the yeast fitness is at most 0.5. Consider C33U G41A C49U C61G, for which the yeast fitness is at most 0.5.

In the case of C33A C55G, the yeast fitness turned out to be 0.564. For the variant C34A A42U C61G A65U, the yeast fitness is at most 0.5. As to C34G C49U A57U, the yeast fitness is at most 0.5.

With C34G G63A G67A, the yeast fitness is at most 0.5. With C33U C62A, the yeast fitness is 0.824. As for C33U C62G, the yeast fitness came out at 0.632.

As to C34A C55U, the yeast fitness amounted to 0.524.

For the variant C34A C55G, the yeast fitness was determined as 0.517. For the variant C33A C34U G52A A57G, the yeast fitness is at most 0.5. For the variant C33G A70G, the yeast fitness is 0.633. The result for C34G C60U C61U reads 0.545; that for U32G C55A A57G, at most 0.5; that for U32G U35A G38C C46G, at most 0.5. As to C34A C55G G58A U64C A65C, the yeast fitness was at most 0.5. For C34G C49U the value was 0.708.

As for U32G C46U A69U, the yeast fitness was 0.602. As to C34A U64C, the yeast fitness came to 0.834. As for C34G G58A G63C, the yeast fitness is at most 0.5. With C34A G39C, the yeast fitness was 0.792.

Take C34G A36G A57U: the yeast fitness is at most 0.5. In the case of C33G G41C A43C, the yeast fitness is at most 0.5. As to C34G G41A A42C C66U, the yeast fitness is at most 0.5.

Regarding C34G A37C C62A, the yeast fitness is at most 0.5. C33G G48A: the yeast fitness was 0.629. For C34G G41A A42C G67C the value was 0.597. C33A C46U U59C G67A G68C: the yeast fitness was at most 0.5. In the case of C34G U59C, the yeast fitness was 0.602. For the variant C33A G50A, the yeast fitness came out at 0.545. With C33U C49G C60G C62G G63A, the yeast fitness is at most 0.5. The result for C34G A42C reads 0.573; that for C33G U47A, 0.579; that for C33U C46A C55G, 0.604. With C34G A45C C62G, the yeast fitness was at most 0.5. As to C34G C49G C61U U64A, the yeast fitness was at most 0.5. Consider C34G A40C G44A, for which the yeast fitness was at most 0.5. As to C33G G41A A69C, the yeast fitness was at most 0.5. For the variant C34G A42C C46U U54A C55G G58C C66A, the yeast fitness is at most 0.5.

On to C33A A42C A45C U47G, for which the yeast fitness worked out at 0.515. Regarding C33U G56A G58C, the yeast fitness amounted to 0.589. For C33G G52A G56U, the yeast fitness was at most 0.5. In the case of C33A G39C G41C G44C A69C, the yeast fitness is 0.577. As for C33U C34A U53G U54A, the yeast fitness is 0.588.

On to C34G C66A A69C, for which the yeast fitness worked out at 0.599. The result for U32G C61U A69C reads 0.746. On to C34G G52C A70U, for which the yeast fitness came out at 0.542. Take C33A G38C C46A G58C: the yeast fitness was 0.698. On to C33G C61G, for which the yeast fitness stood at 0.815. Take C33U A36C A43G A57U: the yeast fitness was at most 0.5. With C33G U53A C60U, the yeast fitness worked out at 0.637. Take C33A A43G A45C C60A: the yeast fitness was determined as 0.564.

For the variant C34A C60G G68A, the yeast fitness was 0.688. For the variant U32G G41C, the yeast fitness is 0.597. As for C33G G38C G41C A43C U47G G67C, the yeast fitness is 0.582. The result for C33U G44C reads 0.601. The result for C33U A42C reads 0.63. The result for C33A C34G G50A A70U reads at most 0.5; that for C33U A42G C46A, 0.644. With C34A A45U C46A G50A U54C C55G, the yeast fitness was at most 0.5.
